Assay results from ChEMBL document CHEMBL4049400, “Aldehyde Oxidase Mediated Metabolism in Drug-like Molecules: A Combined Computational and Experimental Study” (J Med Chem, 2017).

Experiments:
[1] = target: T1, Aldehyde oxidase (Homo sapiens, UniProt Q06278); test: Drug metabolism in human liver cytosol assessed as as AOX-mediated quinolone group metabolism at 10 uM after 30 mins by UPLC/Q-TOF MS analysis; type: ADME; details: 0.5 h
T1 sequence (Q06278 whole entry): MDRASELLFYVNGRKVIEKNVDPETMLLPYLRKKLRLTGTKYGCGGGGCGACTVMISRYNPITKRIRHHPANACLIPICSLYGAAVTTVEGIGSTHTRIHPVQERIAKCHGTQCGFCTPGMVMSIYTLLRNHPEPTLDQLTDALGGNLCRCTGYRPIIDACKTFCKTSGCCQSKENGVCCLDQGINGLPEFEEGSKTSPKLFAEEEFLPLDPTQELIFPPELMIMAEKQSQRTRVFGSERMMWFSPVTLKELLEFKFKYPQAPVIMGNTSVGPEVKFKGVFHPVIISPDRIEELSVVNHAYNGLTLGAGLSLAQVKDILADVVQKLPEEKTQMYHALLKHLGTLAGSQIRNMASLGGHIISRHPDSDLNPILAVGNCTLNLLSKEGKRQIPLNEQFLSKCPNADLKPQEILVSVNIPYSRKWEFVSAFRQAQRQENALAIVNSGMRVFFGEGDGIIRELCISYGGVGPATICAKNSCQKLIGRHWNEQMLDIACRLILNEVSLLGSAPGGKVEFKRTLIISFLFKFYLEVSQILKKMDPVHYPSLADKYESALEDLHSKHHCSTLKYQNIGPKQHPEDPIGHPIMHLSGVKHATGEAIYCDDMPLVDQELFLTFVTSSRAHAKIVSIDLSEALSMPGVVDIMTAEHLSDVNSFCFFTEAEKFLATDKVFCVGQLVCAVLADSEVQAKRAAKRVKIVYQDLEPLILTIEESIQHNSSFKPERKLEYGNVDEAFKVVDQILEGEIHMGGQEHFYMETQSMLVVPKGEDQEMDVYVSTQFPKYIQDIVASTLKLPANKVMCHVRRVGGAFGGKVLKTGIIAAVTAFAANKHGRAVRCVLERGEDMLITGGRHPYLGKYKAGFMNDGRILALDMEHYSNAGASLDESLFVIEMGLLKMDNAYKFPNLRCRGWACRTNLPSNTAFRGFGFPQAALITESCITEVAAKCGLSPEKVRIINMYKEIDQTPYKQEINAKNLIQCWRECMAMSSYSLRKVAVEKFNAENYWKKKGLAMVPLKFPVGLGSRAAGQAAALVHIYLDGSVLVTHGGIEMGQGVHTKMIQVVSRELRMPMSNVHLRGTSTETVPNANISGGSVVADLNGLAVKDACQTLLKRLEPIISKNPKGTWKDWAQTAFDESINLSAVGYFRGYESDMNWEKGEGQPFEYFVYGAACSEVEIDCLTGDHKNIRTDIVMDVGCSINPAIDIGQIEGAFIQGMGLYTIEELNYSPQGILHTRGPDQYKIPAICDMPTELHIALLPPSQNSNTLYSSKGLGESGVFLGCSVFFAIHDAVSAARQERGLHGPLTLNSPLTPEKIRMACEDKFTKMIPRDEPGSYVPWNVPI
Method in brief: (§1)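 Pooled human liver cytosol, 0.5 mg/mL protein, in 100 mM potassium phosphate pH 7.4; 3 min preincubation at 37 °C, then 10 μM substrate (final; DMSO 0.1% v/v). Quenched after 30 min with equal volume ice-cold acetonitrile, centrifuged, supernatant run by UPLC/Q-TOF MS in positive ion mode. Controls without substrate or with inactivated enzyme; duplicate incubations.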

[2] = target: T1, Aldehyde oxidase; test: Drug metabolism in human liver cytosol assessed as AOX-mediated oxidative metabolite formation by measuring decrease in the liquid chromatography-mass spectrometry peak at 10 uM after 30 min by UPLC/Q-TOF MS analysis; type: ADME; details: 0.5 h; method in brief: as §1
[3] = target: T1, Aldehyde oxidase; test: Drug level in human liver cytosol treated with capmatinib assessed as AOX-mediated metabolite formation at 10 uM after 30 min by UPLC/Q-TOF MS analysis; type: ADME; details: 0.5 h; method in brief: as §1
[4] = Retention time of the compound by UPLC/Q-TOF MS analysis
Method in brief: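 HSS T3 column (1.8 μm, 100 × 2.1 mm) at 45 °C, 0.4 mL/min. Mobile phase: 5 mM ammonium acetate with 0.1% formic acid (A) and acetonitrile (B). Gradient 10% B for 1 min, to 65% B over 6 min, to 99% B over 0.5 min, held 1.5 min, back to 10% B. Positive-ion Q-TOF detection, m/z 80–1000.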

[5] = target: T1, Aldehyde oxidase; test: (§2) Drug metabolism in human liver cytosol assessed as AOX-mediated 2-fluoro-N-methyl-4-(3-oxo-7-(quinolin-7-ylmethyl)-3,4-dihydroimidazo[1,2-b][1,2,4]triazin-2-yl)benzamide metabolite formation by measuring LC-MS peak area of the metabolite at 10 uM after 30 min by UPLC/Q-TOF MS analysis; type: ADME; details: 0.5 h; method in brief: as §1
[6] = target: T1, Aldehyde oxidase; test: as §2, with “mins in presence of menadione” for “min”; type: ADME; details: 0.5 h
Method in brief: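 Human liver cytosol (0.5 mg/mL protein) in 100 mM phosphate buffer preincubated 10 min at 37 °C with 100 μM menadione (DMSO 0.2% v/v final), then 10 μM substrate (final) added. Stopped at 30 min with equal volume ice-cold acetonitrile; metabolites detected by UPLC/Q-TOF MS. Inhibitor-free controls run alongside; duplicate incubations.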

| Drug metabolism [1] | Drug metabolism [2] | Compound | other results |
| --- | --- | --- | --- |
| Metabolite_Detected | – | Cn1cc(-c2ccc3nnc(C(F)(F)c4ccc5ncccc5c4)n3n2)cn1 [JNJ-38877605] | – |
| – | Metabolite_Detected | CNC(=O)c1ccc(-c2cnc3ncc(Cc4ccc5ncccc5c4)n3n2)cc1F [CAPMATINIB] | – |
| Metabolite_Detected | Metabolite_Detected | OCCn1cc(-c2cnc3nnn(Cc4ccc5ncccc5c4)c3n2)cn1 [PF-04217903] | – |
| – | Metabolite_Detected | Cn1cc(-c2ccc3ncc(Cc4ccc5ncccc5c4)n3n2)cn1 | – |
| – | – | CNC(=O)c1ccc(-c2nn3c(Cc4ccc5ncccc5c4)cnc3[nH]c2=O)cc1F | Drug metabolism [3]: Metabolite_Detected; Retention time [4]: 3.63 min; Drug metabolism [5]: 136000; Drug metabolism [6]: 3220 |
| Metabolite_Detected | – | Cn1cc(-c2ccc3nnc(Sc4ccc5ncccc5c4)n3n2)cn1 [SGX-523] | – |
